ChEMBL document CHEMBL1125819, “Novel benzamides as selective and potent gastrokinetic agents. 2. Synthesis and structure-activity relationships of 4-amino-5-chloro-2-ethoxy-N-[[4-(4-fluorobenzyl)-2- morpholinyl]methyl] benzamide citrate (AS-4370) and related compounds” (J Med Chem, 1991)

Tests used:
Mus musculus [1] = experiment: Gastric emptying of phenol red semisolid meal in mouse at the dose of 1.0 mg/kg administered perorally.; assay type: functional; conditions: route oral
Method in brief: (§1)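 Mice received oral test article in 0.5% tragacanth, four or five animals per dose. Emptying of a phenol red semisolid meal was expressed as percent enhancement over the mean of 0.5% tragacanth controls. Significance was tested by Duncan's multiple range test.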

Mus musculus [2] = experiment: Toxicity tested in mouse and expressed as number of dead mouse / number of mouse used after a dose of 1.0 g/kg perorally; + slight toxicity; assay type: organism-based; conditions: in vivo, po, 1000 mg/kg
Method in brief: (§2)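 Male ddY mice (18–25 g), groups of 10, given test compound dissolved or suspended in 0.5% tragacanth solution at a single oral dose of 1.0 g/kg. Mortality observed over 7 days after dosing and scored as dead/used per group; + corresponds to 0–2/10 dead.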

Rattus norvegicus [3] = experiment: Gastric emptying of phenol red semisolid meal in rats at the dose of 0.5 mg/kg administered perorally.; assay type: functional; conditions: route oral
Rattus norvegicus [4] = experiment: Gastric emptying of phenol red semisolid meal in rats at the dose of 0.2 mg/kg administered perorally.; assay type: functional; conditions: route oral
Rattus norvegicus [5] = experiment: Gastric emptying of resin solid meal in rats at the dose of 2.0 mg/kg administered perorally.; assay type: functional; conditions: route oral
Mus musculus [6] = experiment: Gastric emptying of phenol red semisolid meal in mouse at the dose of 0.5 mg/kg administered perorally.; assay type: functional; conditions: route oral; method in brief: as §1
Rattus norvegicus [7] = experiment: Gastric emptying of phenol red semisolid meal in rats at dose of 2.0 mg/kg, administered perorally.; assay type: functional; conditions: route oral
Mus musculus [8] = experiment: Toxicity tested in mouse and expressed as number of dead mouse / number of mouse used after a dose of 1.0 g/kg perorally; ++ moderate toxicity; assay type: organism-based; conditions: in vivo, po, 1000 mg/kg; method in brief: as §2
Mus musculus [9] = experiment: Toxicity tested in mouse and expressed as number of dead mouse / number of mouse used after a dose of 1.0 g/kg perorally; +++ potent toxicity; assay type: organism-based; conditions: in vivo, po, 1000 mg/kg; method in brief: as §2

CCOc1cc(N)c(Cl)cc1C(=O)NCC1CN(Cc2cccc(C(F)(F)F)c2)CCO1 (centres undefined)
GE (Mus musculus [1]): 21%
Acute toxicity (Mus musculus [2]): slight toxicity
GE (Rattus norvegicus [3]): 37%
GE (Rattus norvegicus [4]): 32%
GE (Rattus norvegicus [5]): 22%
GE (Mus musculus [6]): 4%
GE (Rattus norvegicus [7]): 58%

COc1cc(N)c(Cl)cc1C(=O)NCC1CN(Cc2c(F)c(F)c(F)c(F)c2F)CCO1 (centres undefined)
Acute toxicity (Mus musculus [2]): slight toxicity
GE (Rattus norvegicus [7]): 39%

CCOc1cc(N)c(Cl)cc1C(=O)NCC1CN(Cc2ccccc2)CCO1 (centres undefined)
GE (Mus musculus [1]): 23%
Acute toxicity (Mus musculus [2]): Partially active
GE (Rattus norvegicus [3]): 34%
GE (Rattus norvegicus [5]): 58%
GE (Mus musculus [6]): 35%
GE (Rattus norvegicus [7]): 54%

COc1cc(N)c(Cl)cc1C(=O)NCC1CN(CCc2ccccc2)CCO1 (centres undefined)
GE (Rattus norvegicus [7]): 29%

CCOc1cc(N)c(Cl)cc1C(=O)NCC1CN(Cc2cccc(C#N)c2)CCO1 (centres undefined)
GE (Rattus norvegicus [7]): 33%

COc1cc(N)c(Cl)cc1C(=O)NCC1CN(Cc2cccc(F)c2)CCO1 (centres undefined)
GE (Rattus norvegicus [7]): 30%

CCOc1cc(N)c(Cl)cc1C(=O)NCC1CN(Cc2ccccc2C#N)CCO1 (centres undefined)
GE (Rattus norvegicus [7]): 29%

CCOc1cc(NC(C)=O)c(Cl)cc1C(=O)NCC1CN(Cc2ccc(F)cc2)CCO1 (centres undefined)
GE (Mus musculus [1]): 82%
GE (Rattus norvegicus [3]): 22%
GE (Rattus norvegicus [4]): 33%
GE (Rattus norvegicus [5]): 0%
GE (Mus musculus [6]): 75%
GE (Rattus norvegicus [7]): 74%

CCOc1cc(N)c(Cl)cc1C(=O)NCC1CN(Cc2cccc(F)c2)CCO1 (centres undefined)
GE (Rattus norvegicus [7]): 54%

CCOc1cc(N)c(Cl)cc1C(=O)NCC1CN(CCCc2ccccc2)CCO1 (centres undefined)
GE (Rattus norvegicus [7]): 18%

CCOc1cc(N)c(Cl)cc1C(=O)NCC1CN(Cc2ccc(F)cc2)CCO1 (centres undefined) [MOSAPRIDE]
GE (Mus musculus [1]): 37%
Acute toxicity (Mus musculus [8]): Partially active
GE (Rattus norvegicus [3]): 46%
GE (Rattus norvegicus [4]): 44%
GE (Rattus norvegicus [5]): 79%
GE (Mus musculus [6]): 44%
GE (Rattus norvegicus [7]): 61%

CCOc1cc(NC=O)c(Cl)cc1C(=O)NCC1CN(Cc2ccc(F)cc2)CCO1 (centres undefined)
GE (Rattus norvegicus [7]): 33%

COc1cc(N)c(Cl)cc1C(=O)NCC1CN(C(C)c2ccccc2)CCO1 (centres undefined)
Acute toxicity (Mus musculus [9]): potent toxicity
GE (Rattus norvegicus [7]): 42%

CCOc1cc(N)c(Cl)cc1C(=O)NCC1CN(Cc2ccccc2F)CCO1 (centres undefined)
GE (Rattus norvegicus [7]): 60%

CCOc1cc(N)c(Cl)cc1C(=O)NCC1CN(Cc2c(F)c(F)c(F)c(F)c2F)CCO1 (centres undefined)
GE (Rattus norvegicus [7]): 23%

COc1cc(N)c(Cl)cc1C(=O)NCC1CN(Cc2ccc(C)cc2)CCO1 (centres undefined)
GE (Rattus norvegicus [7]): 11%

COc1cc(N)c(Cl)cc1C(=O)NCC1CN(Cc2ccc([N+](=O)[O-])cc2)CCO1 (centres undefined)
GE (Rattus norvegicus [7]): 22%

COc1cc(N)c(Cl)cc1C(=O)NCC1CN(Cc2ccc(C(=O)O)cc2)CCO1 (centres undefined)
GE (Rattus norvegicus [7]): 18%

COc1cc(N)c(Cl)cc1C(=O)NCC1CN(Cc2ccccc2C#N)CCO1 (centres undefined)
Acute toxicity (Mus musculus [2]): slight toxicity
GE (Rattus norvegicus [7]): 43%

COc1cc(N)c(Cl)cc1C(=O)NCC1CN(C(C)c2ccc(F)cc2)CCO1 (centres undefined)
GE (Rattus norvegicus [7]): 13%

COc1cccc(CN2CCOC(CNC(=O)c3cc(Cl)c(N)cc3OC)C2)c1 (centres undefined)
GE (Rattus norvegicus [7]): 10%

CCOc1cc(N)c(Cl)cc1C(=O)NCC1CN(Cc2ccc(F)cc2F)CCO1 (centres undefined)
GE (Mus musculus [1]): 89%
GE (Rattus norvegicus [3]): 42%
GE (Rattus norvegicus [4]): 0%
GE (Rattus norvegicus [5]): 76%
GE (Mus musculus [6]): 83%
GE (Rattus norvegicus [7]): 76%

CCOc1cc(N)c(Cl)cc1C(=O)NCC1CN(C(C)c2ccc(Cl)cc2)CCO1 (centres undefined)
GE (Rattus norvegicus [7]): 33%

COc1cc(N)c(Cl)cc1C(=O)NCC1CN(Cc2ccc(C(F)(F)F)cc2)CCO1 (centres undefined)
GE (Rattus norvegicus [7]): 23%

CCOc1cc(N)c(Cl)cc1C(=O)NCC1CN(C(C)c2ccccc2)CCO1 (centres undefined)
Acute toxicity (Mus musculus [9]): potent toxicity
GE (Rattus norvegicus [7]): 44%

CCOc1cc(N)c(Cl)cc1C(=O)NCC1C[N+]([O-])(Cc2ccccc2Cl)CCO1 (centres undefined)
GE (Rattus norvegicus [7]): 52%

CCOc1cc(N)c(Cl)cc1C(=O)NCC1CN(Cc2ccc(Cl)cc2)CCO1 (centres undefined)
GE (Mus musculus [1]): 21%
Acute toxicity (Mus musculus [2]): slight toxicity
GE (Rattus norvegicus [3]): 50%
GE (Rattus norvegicus [4]): 37%
GE (Rattus norvegicus [5]): 65%
GE (Mus musculus [6]): 0%
GE (Rattus norvegicus [7]): 63%

COc1cc(N)c(Cl)cc1C(=O)NCC1CN(Cc2ccccc2F)CCO1 (centres undefined)
GE (Rattus norvegicus [7]): 28%

COc1cc(N)c(Cl)cc1C(=O)NCC1CN(Cc2ccccc2)CCO1 (centres undefined)
GE (Mus musculus [1]): 59%
Acute toxicity (Mus musculus [8]): Partially active
GE (Rattus norvegicus [3]): 18%
GE (Rattus norvegicus [5]): 16%
GE (Mus musculus [6]): 41%
GE (Rattus norvegicus [7]): 39%

COc1cc(N)c(Cl)cc1C(=O)NCC1CN(Cc2c(C)cc(C)cc2C)CCO1 (centres undefined)
GE (Rattus norvegicus [7]): 5%

COc1cc(N)c(Cl)cc1C(=O)NCC1CN(C(c2ccccc2)c2ccccc2)CCO1 (centres undefined)
GE (Rattus norvegicus [7]): 15%

COc1cc(N)c(Cl)cc1C(=O)NCC1CN(Cc2ccc(Br)cc2)CCO1 (centres undefined)
GE (Rattus norvegicus [7]): 15%

CCOc1cc(N)c(Cl)cc1C(=O)NCC1CN(Cc2ccc(C#N)cc2)CCO1 (centres undefined)
Acute toxicity (Mus musculus [2]): slight toxicity
GE (Rattus norvegicus [7]): 46%

COc1cc(N)c(Cl)cc1C(=O)NCC1CN(Cc2ccc(Cl)cc2)CCO1 (centres undefined)
Acute toxicity (Mus musculus [8]): moderate toxicity
GE (Rattus norvegicus [7]): 36%

COc1cc(N)c(Cl)cc1C(=O)NCC1CN(Cc2ccc(Cl)c(Cl)c2)CCO1 (centres undefined)
GE (Rattus norvegicus [7]): 16%

CCOc1cc(N)c(Cl)cc1C(=O)NCC1CN(Cc2ccc(C(=O)O)cc2)CCO1 (centres undefined)
GE (Rattus norvegicus [7]): 13%

COc1cc(N)c(Cl)cc1C(=O)NCC1CN(Cc2ccc(F)cc2)CCO1 (centres undefined)
GE (Rattus norvegicus [7]): 38%

CCOc1cc(N)c(Cl)cc1C(=O)NCC1CN(Cc2ccc(F)c(F)c2)CCO1 (centres undefined)
GE (Rattus norvegicus [7]): 46%

CCOc1cc(N)c(Cl)cc1C(=O)NCC1CN(Cc2cc(F)cc(F)c2)CCO1 (centres undefined)
GE (Rattus norvegicus [7]): 52%

COc1cc(N)c(Cl)cc1C(=O)NCC1CN(Cc2cccc(C(F)(F)F)c2)CCO1 (centres undefined)
Acute toxicity (Mus musculus [8]): moderate toxicity
GE (Rattus norvegicus [7]): 43%

CCOc1cc(N)c(Cl)cc1C(=O)NCC1CN(Cc2ccccc2Cl)CCO1 (centres undefined)
Acute toxicity (Mus musculus [2]): slight toxicity
GE (Rattus norvegicus [7]): 51%

CCOc1cc(N)c(Cl)cc1C(=O)NCC1CN(CCCCc2ccccc2)CCO1 (centres undefined)
GE (Rattus norvegicus [7]): 47%

COc1cc(N)c(Cl)cc1C(=O)NCC1CN(Cc2ccc(N)cc2)CCO1 (centres undefined)
GE (Rattus norvegicus [7]): 17%

CCOc1cc(N)c(Cl)cc1C(=O)NCC1CN(Cc2ccc(Cl)cc2[N+](=O)[O-])CCO1 (centres undefined)
GE (Rattus norvegicus [7]): 47%

CCOc1cc(N)c(Cl)cc1C(=O)NCC1CN(Cc2ccc(C(=O)OC)cc2)CCO1 (centres undefined)
GE (Rattus norvegicus [7]): 52%

COc1cc(N)c(Cl)cc1C(=O)NCC1CN(Cc2ccc(C#N)cc2)CCO1 (centres undefined)
GE (Mus musculus [1]): 44%
Acute toxicity (Mus musculus [2]): slight toxicity
GE (Rattus norvegicus [3]): 21%
GE (Rattus norvegicus [4]): 0%
GE (Rattus norvegicus [5]): 36%
GE (Mus musculus [6]): 15%
GE (Rattus norvegicus [7]): 49%

COc1cc(N)c(Cl)cc1C(=O)NCC1CN(Cc2cccc(C#N)c2)CCO1 (centres undefined)
Acute toxicity (Mus musculus [9]): potent toxicity
GE (Rattus norvegicus [7]): 42%

CCOc1cc(N)c(Cl)cc1C(=O)NCC1CN(Cc2cccc(Cl)c2)CCO1 (centres undefined)
Acute toxicity (Mus musculus [8]): moderate toxicity
GE (Rattus norvegicus [7]): 58%

CCOc1cc(N)c(Cl)cc1C(=O)NCC1C[N+](C)(Cc2ccccc2Cl)CCO1.[I-] (centres undefined)
GE (Rattus norvegicus [7]): 34%

COc1ccc(CN2CCOC(CNC(=O)c3cc(Cl)c(N)cc3OC)C2)cc1 (centres undefined)
GE (Rattus norvegicus [7]): 10%
